Test results as given in ChEMBL document CHEMBL1158040, “Biological activities and 3D QSAR studies of a series of Delisea pulchra (cf. fimbriata) derived natural products” (J Nat Prod, 2006).
In brackets after ≈: the same amount, converted by molar mass. Activity calls are given as the source filed them. The calls are words filed in the database; no cut-off is given here.

Legend:
Monocyte [1] = assay: Inhibition of LPS-stimulated IL1 production in human monocytes; assay type: functional, cell-based
Escherichia coli [2] = assay: Antimicrobial activity against Escherichia coli at 10 ug; assay type: functional, organism-based
How it was run: (§1)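 Direct bioautography: each compound is spotted onto TLC plates and the solvent evaporated. The test organism is then grown directly on the plate. Growth inhibition is scored at the spot as active (+) or very active (++). Where a number is given, it is the radius in mm of the inhibition zone around the spot.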

Plasmodium falciparum [3] = assay: Antimalarial activity against chloroquine-sensitive Plasmodium falciparum D6 at 10 ug/ml; assay type: functional
Bacillus subtilis [4] = assay: Antimicrobial activity against Bacillus subtilis at 5 ug; assay type: functional, organism-based; how it was run: as §1
Escherichia coli [5] = assay: Antimicrobial activity against Escherichia coli at 0.1 ug; assay type: functional, organism-based; how it was run: as §1
Penicillium oxalicum [6] = assay: Antimicrobial activity against Penicillium oxalicum at 0.01 ug; assay type: functional; how it was run: as §1
Bacillus subtilis [7] = assay: Antimicrobial activity against Bacillus subtilis at 10 ug; assay type: functional, organism-based; how it was run: as §1
[8] = Cytotoxicity against human U373 cells; assay type: functional, U-373MG ATCC; settings: U373 MG, read-out: ED50 (the source's name)
Micrococcus luteus [9] = assay: Antimicrobial activity against Micrococcus luteus at 5 ug; assay type: functional, organism-based; how it was run: as §1
Bacillus subtilis [10] = assay: Antimicrobial activity against Bacillus subtilis at 1 ug; assay type: functional, organism-based; how it was run: as §1
Escherichia coli [11] = assay: Antimicrobial activity against Escherichia coli at 1 ug; assay type: functional, organism-based; how it was run: as §1
KB [12] = assay: Cytotoxicity against human KB cells; assay type: functional; settings: read-out: ED50 (the source's name)
Micrococcus luteus [13] = assay: Antimicrobial activity against Micrococcus luteus at 10 ug; assay type: functional, organism-based; how it was run: as §1
KB [14] = assay: Cytotoxicity against vinblastine-sensitive human KB cells; assay type: functional; settings: read-out: ED50 (the source's name)
Penicillium oxalicum [15] = assay: Antimicrobial activity against Penicillium oxalicum at 10 ug; assay type: functional; settings: read-out: IZ; how it was run: as §1
Penicillium oxalicum [16] = assay: Antimicrobial activity against Penicillium oxalicum at 5 ug; assay type: functional; settings: read-out: IZ; how it was run: as §1
[17] = Cytotoxicity against human BCA1 cells; assay type: functional; settings: read-out: ED50 (the source's name)
A-431 = assay: Cytotoxicity against human A431 cells; assay type: functional; settings: read-out: ED50 (the source's name)
Penicillium oxalicum [18] = assay: Antimicrobial activity against Penicillium oxalicum at 0.1 ug; assay type: functional; settings: read-out: IZ; how it was run: as §1
Micrococcus luteus [19] = assay: Antimicrobial activity against Micrococcus luteus at 1 ug; assay type: functional, organism-based; how it was run: as §1
Monocyte [20] = assay: Inhibition of IL1 biosynthesis in human monocytes; assay type: functional, cell-based
KB [21] = assay: Cytotoxicity against vinblastine-resistant human KB cells; assay type: functional; settings: read-out: ED50 (the source's name)
How it was run: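 The vinblastine-resistant KB-V1 line was tested both with and without added vinblastine in the cultured tumour-cell cytotoxicity panel. Results are reported as ED50.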

HT-1080 = assay: Cytotoxicity against human HT1080 cells; assay type: functional; settings: read-out: ED50 (the source's name)
[22] = Inhibition of PKC
[23] = Cytotoxicity against human Col1 cells; assay type: functional; settings: read-out: ED50 (the source's name)
P388 = assay: Cytotoxicity against mouse P388 cells; assay type: functional; settings: read-out: ED50 (the source's name)
[24] = Cytotoxicity against human MEL-2 cells; assay type: functional; settings: MEL2, read-out: ED50 (the source's name)
Escherichia coli [25] = assay: Antimicrobial activity against Escherichia coli at 5 ug; assay type: functional, organism-based; how it was run: as §1
LNCaP = assay: Cytotoxicity against human LNCAP cells; assay type: functional; settings: read-out: ED50 (the source's name)
ZR-75-1 = assay: Cytotoxicity against human ZR-75-1 cells; assay type: functional; settings: read-out: ED50 (the source's name)
Penicillium oxalicum [26] = assay: Antimicrobial activity against Penicillium oxalicum at 1 ug; assay type: functional; settings: for zone of inhibition at 1 µg/disc: read-out: IZ; how it was run: as §1
Micrococcus luteus [27] = assay: Antimicrobial activity against Micrococcus luteus at 0.1 ug; assay type: functional, organism-based; how it was run: as §1
Lu1 = assay: Cytotoxicity against human Lu1 cells; assay type: functional; settings: read-out: ED50 (the source's name)
[28] = target: Human immunodeficiency virus type 1 reverse transcriptase (Human immunodeficiency virus 1, UniProt Q72547); assay: Inhibition of HIV1 RT at 200 uM
How it was run: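 HIV-1 reverse transcriptase inhibition was measured in an ELISA-based system.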

Plasmodium falciparum [29] = assay: Antimalarial activity against chloroquine-resistant Plasmodium falciparum W2; assay type: functional, organism-based
How it was run: (§2)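 In vitro growth inhibition of Plasmodium falciparum clones D6 (chloroquine-sensitive) and W2 (chloroquine-resistant); IC50 reported in μg/mL.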

[30] = Selectivity index, ratio of IC50 for human KB cells to IC50 for Plasmodium falciparum D6; assay type: toxicity, cell-based; settings: KB cells versus Plasmodium falciparum D6, read-out: Ratio IC50
How it was run: (§3)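 Plasmodium falciparum clones were assayed in vitro: D6 (chloroquine-sensitive) and W2 (chloroquine-resistant). IC50 is in μg/mL. The selectivity index is the ratio of the antimalarial to the cytotoxic activity.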

Plasmodium falciparum [31] = assay: Antimalarial activity against chloroquine-sensitive Plasmodium falciparum D6; assay type: functional, organism-based; how it was run: as §2
[32] = Inhibition of TK assessed as residual activity at 200 ug/ml
How it was run: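 The enzyme was tyrosine kinase p56lck, with test compounds at 200 μg/mL. The read-out is the remaining enzyme activity.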

[33] = Selectivity index, ratio of IC50 for human KB cells to IC50 for Plasmodium falciparum W2; assay type: toxicity, cell-based; settings: KB cells versus Plasmodium falciparum W2, read-out: Ratio IC50; how it was run: as §3

| SMILES | Activity (Escherichia coli [2]) | Activity (Plasmodium falciparum [3]) [%] | Activity (Bacillus subtilis [4]) | Activity (Escherichia coli [5]) | Activity (Bacillus subtilis [7]) | EC50 [8] [µg/mL] | Activity (Micrococcus luteus [9]) | Activity (Bacillus subtilis [10]) | Activity (Escherichia coli [11]) | EC50 (KB [12]) [µg/mL] | Activity (Micrococcus luteus [13]) | EC50 (KB [14]) [µg/mL] | zone of inhibition at 10 µg/disc (Penicillium oxalicum [15]) [mm] | zone of inhibition at 5 µg/disc (Penicillium oxalicum [16]) [mm] | EC50 [17] [µg/mL] | Activity (Micrococcus luteus [19]) | EC50 (KB [21]) [µg/mL] | Activity (Escherichia coli [25]) | EC50 (LNCaP) [µg/mL] | EC50 (ZR-75-1) [µg/mL] | also measured |
| --- | --- | --- | --- | --- | --- | --- | --- | --- | --- | --- | --- | --- | --- | --- | --- | --- | --- | --- | --- | --- | --- |
| CCCCC1=C(Br)C(=C(Br)Br)OC1=O | Active | >50 | Active | inactive | Active | > 20 | Active | inactive | inactive | > 20 | Active | > 20 | 11 | 13 | 6.4 (≈ 16.5 µM) | inactive | > 20 | Active | 9.3 (≈ 23.9 µM) | 8.6 (≈ 22.1 µM) | IC50 (Monocyte [1]): 1.8 µM; Activity (Penicillium oxalicum [6]): inactive; EC50 (A-431): 10.5 µg/mL (≈ 27 µM); zone of inhibition at 0.1 µg/disc (Penicillium oxalicum [18]): 1 mm; IC50 (Monocyte [20]): 3 µM; EC50 (HT-1080): > 20 µg/mL; IC50 [22]: ≥ 200 µM; EC50 [23]: 12.4 µg/mL (≈ 31.9 µM); EC50 (P388): > 5 µg/mL; EC50 [24]: 4.2 µg/mL (≈ 10.8 µM); zone of inhibition at 1 µg/disc (Penicillium oxalicum [26]): 8 mm |
| CCC[C@@H](OC(C)=O)C1=C(Br)C(=C(Br)Br)OC1=O | Active | – | Active | inactive | Active | – | Active | Active | inactive | 0.3 (≈ 0.671 µM) | Active | 0.5 (≈ 1.12 µM) | 12 | 14 | – | Active | 3.5 (≈ 7.83 µM) | Active | 2.1 (≈ 4.7 µM) | < 0.1 | zone of inhibition at 0.01 µg/disc (Penicillium oxalicum [6]; read-out: IZ): 3 mm; Activity (Micrococcus luteus [27]): Active; EC50 (Lu1): 1.1 µg/mL (≈ 2.46 µM); IC50 [28]: 700 µM; zone of inhibition at 0.1 µg/disc (Penicillium oxalicum [18]): 6 mm; IC50 (Plasmodium falciparum [29]): 9.1 µg/mL (≈ 20.4 µM); selectivity ratio [30]: < 1; IC50 (Plasmodium falciparum [31]): 2.2 µg/mL (≈ 4.92 µM); Activity [32]: 1.9%; selectivity ratio [33]: < 1; zone of inhibition at 1 µg/disc (Penicillium oxalicum [26]): 10 mm |
| CCCCCCC(=O)C(Br)=C(Br)Br | inactive | >50 | inactive | inactive | inactive | > 20 | Active | inactive | inactive | > 20 | Active | > 20 | 10 | 5 | > 20 | inactive | > 20 | inactive | > 20 | > 20 | EC50 (Lu1): > 20 µg/mL; EC50 (A-431): > 20 µg/mL; EC50 (HT-1080): > 20 µg/mL; IC50 [22]: ≥ 200 µM; EC50 [23]: > 20 µg/mL; EC50 (P388): > 5 µg/mL; EC50 [24]: > 20 µg/mL; Activity (Penicillium oxalicum [26]): inactive |
